Reference: ChEMBL document CHEMBL1148462, “A novel class of phosphonate nucleosides. 9-[(1-phosphonomethoxycyclopropyl)methyl]guanine as a potent and selective anti-HBV agent” (J Med Chem, 2004)

Experiments:
HepG2 [1] = experiment: Cytotoxic activity in HepG2 2.2.15 cell line; format: functional; settings: Homo sapiens
HepG2 [2] = experiment: (§1) Compound tested for anti-HBV (hepatitis B virus) activity in HepG2 2.2.15 cell line; format: functional, cell-based; settings: Homo sapiens
Summary of the method: (§2)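 HBV-producing HepG2 2.2.15 cells cultured in DMEM/10% FBS with 400 μg/mL G418, seeded at 1.5 × 10⁴ cells/well and grown 2 days to 80–90% confluence. Medium then switched to 2% FBS. Compounds at 0–100 μM (fivefold steps) added every other day for 9 days. Day-10 supernatant boiled, serially diluted and HBV DNA quantified by TaqMan real-time PCR (40 cycles) to derive EC50.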

HepG2 [3] = experiment: as §1; format: functional; settings: Homo sapiens; summary of the method: as §2
Human alphaherpesvirus 1 = experiment: […] of herpes simplex virus (HSV-1)
[4] = tested on: Human immunodeficiency virus 1; experiment: Concentration required for inhibition of replication of human immunodeficiency virus (HIV-1); format: functional
[5] = Oral bioavailability in rat; format: ADME, organism-based; settings: in vivo

Row | SMILES | CC50 (HepG2 [1]) [µM] | EC50 (HepG2 [2]) [µM] | EC80 (HepG2 [3]) [µM] | Inhibition (Human alphaherpesvirus 1) [µM] | Inhibition [4] [µM] | bioavailability [5] [%]
1 | Nc1ncnc2c1ncn2CC1(OCP(=O)(O)O)CC1 | > 1000 | 8 | – | – | – | –
2 | Nc1ncnc2c1ncn2CCOCP(=O)(O)O [ADEFOVIR] | – | 2 | 44 | – | – | –
3 | Nc1nc(O)c2ncn(CC3(OCP(=O)(O)O)CC3)c2n1 [LB80317] | > 1000 | 0.5 | 2.3 | > 30 | > 30 | –
4 | Nc1ncc2ncn(CC3(OCP(=O)(O)O)CC3)c2n1 [BESIFOVIR] | > 1000 | 4 | – | – | – | > 5
5 | Nc1nc(Cl)c2ncn(CC3(OCP(=O)(O)O)CC3)c2n1 | > 1000 | 1.5 | 7.5 | – | – | –
6 | Cc1nc(N)nc2c1ncn2CC1(OCP(=O)(O)O)CC1 | > 1000 | 8 | – | – | – | –
7 | CCOc1nc(N)nc2c1ncn2CC1(OCP(=O)(O)O)CC1 | > 1000 | 0.5 | 3 | – | – | –
8 | Cc1cn(CC2(OCP(=O)(O)O)CC2)c(=O)[nH]c1=O | > 1000 | > 30 | – | – | – | –
9 | CCNc1nc(N)nc2c1ncn2CC1(OCP(=O)(O)O)CC1 | > 1000 | > 30 | – | – | – | –
